Ten molecules from ChEMBL document CHEMBL1128434, “Gonadotropin-releasing hormone antagonists: novel members of the azaline B family” (1995) can be followed below.

Test [1] has as its target T1, Gonadotropin-releasing hormone receptor (Rattus norvegicus) (UniProt P30969).
T1 sequence (whole entry): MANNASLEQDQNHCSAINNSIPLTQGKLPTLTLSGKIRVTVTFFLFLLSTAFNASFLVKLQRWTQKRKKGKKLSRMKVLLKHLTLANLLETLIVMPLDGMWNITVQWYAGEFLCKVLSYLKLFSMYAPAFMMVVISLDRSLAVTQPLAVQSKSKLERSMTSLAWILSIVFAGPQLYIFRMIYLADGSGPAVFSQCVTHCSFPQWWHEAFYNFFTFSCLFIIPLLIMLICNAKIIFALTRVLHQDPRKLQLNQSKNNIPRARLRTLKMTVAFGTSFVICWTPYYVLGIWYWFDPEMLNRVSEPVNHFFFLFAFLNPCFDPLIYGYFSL
Put plainly: Effect in the anti ovulatory assay (AOA) in rats expressed as no. of rats ovulating/No of rats treated at 2.5 mg; 0/8. It is filed as functional.

For test [2], the species on record is Rattus norvegicus. Put plainly: Effect in the anti ovulatory assay (AOA) in rats expressed as no. of rats ovulating/No of rats treated at 1.0 mg; 8/8. It is filed as functional.
Test [3] is filed under the species Rattus norvegicus. Put plainly: Duration of action measured using castrated male rat assay to inhibit luteinizing hormone release.; fully active at 48 hr but not at 72 hr. Format: functional.
In test [4] the target is T1, Gonadotropin-releasing hormone receptor (Rattus norvegicus). Put plainly: Duration of action measured using castrated male rat assay to inhibit luteinizing hormone release.; fully active at 72 hr. It is filed as functional.
The species entered for test [5] is Rattus norvegicus. Put plainly: Effect in the anti ovulatory assay (AOA) in rats expressed as no. of rats ovulating/No of rats treated at 1.0 mg; 1/10. It is filed as functional.
For test [6], the species on record is Rattus norvegicus. Put plainly: Effect in the anti ovulatory assay (AOA) in rats expressed as no. of rats ovulating/No of rats treated at 50 mg; 4/7. Format: functional.
The species entered for test [7] is Rattus norvegicus. Put plainly: Effect in the anti ovulatory assay (AOA) in rats expressed as no. of rats ovulating/No of rats treated at 25 mg; 0/3. It is filed as functional.
The species entered for test [8] is Rattus norvegicus. Put plainly: Effect in the anti ovulatory assay (AOA) in rats expressed as no. of rats ovulating/No of rats treated at 10 mg; 2/6. It is filed as functional.
For test [9], the species on record is Rattus norvegicus. Put plainly: Effect in the anti ovulatory assay (AOA) in rats expressed as no. of rats ovulating/No of rats treated at 1.0 mg; 7/14. Format: functional.
The target in test [10] is T1, Gonadotropin-releasing hormone receptor (Rattus norvegicus). Put plainly: In vitro potency to inhibit GnRH-mediated LH secretion by cultured pituitary cells relative to [Ac-delta-Pro1,DFpa2,DTrp36]GnRH. Format: functional, cell-based. The note with it: Pituitary gland cell. In short, it runs like this:
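Dispersed rat pituitary cells in culture; antagonist inhibition of GnRH-stimulated LH secretion. Potency expressed relative to standard antagonist [Ac-Δ3Pro1,D4FPhe2,DTrp3,6]GnRH taken as 1.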

The species named for test [11] is Rattus norvegicus. Put plainly: Effect in the anti ovulatory assay (AOA) in rats expressed as no. of rats ovulating/No of rats treated at 1.0 mg; 9/18. Format: functional.
The species entered for test [12] is Rattus norvegicus. Put plainly: Effect in the anti ovulatory assay (AOA) in rats expressed as no. of rats ovulating/No of rats treated at 2.5 mg; 0/6. Format: functional.
The target in test [13] is T1, Gonadotropin-releasing hormone receptor (Rattus norvegicus). Put plainly: Duration of action, measured using castrated male rat assay to inhibit luteinizing hormone release.; fully active at 24 hr but not at 48 hr. It is filed as functional.
Test [14] is filed under the species Rattus norvegicus. Put plainly: Effect in the anti ovulatory assay (AOA) in rats expressed as no. of rats ovulating/No of rats treated at 2.0 mg; 1/10. Format: functional.
Test [15] is filed under the species Rattus norvegicus. Put plainly: Effect in the anti ovulatory assay (AOA) in rats expressed as no. of rats ovulating/No of rats treated at 2.5 mg; 3/7. It is filed as functional.
The species named for test [16] is Rattus norvegicus. Put plainly: Effect in the anti ovulatory assay (AOA) in rats expressed as no. of rats ovulating/No of rats treated at 1.0 mg; 2/2. It is filed as functional.
Test [17] is filed under the species Rattus norvegicus. Put plainly: Effect in the anti ovulatory assay (AOA) in rats expressed as no. of rats ovulating/No of rats treated at 2.5 mg; 4/8. Format: functional.
The species named for test [18] is Rattus norvegicus. Put plainly: Effect in the anti ovulatory assay (AOA) in rats expressed as no. of rats ovulating/No of rats treated at 1.0 mg; 0/7. Format: functional.

Consider `CC(=O)Nc1ccc(C[C@H](NC(=O)[C@H](CO)NC(=O)[C@@H](Cc2cccnc2)NC(=O)[C@@H](Cc2ccc(Cl)cc2)NC(=O)[C@@H](Cc2ccc3ccccc3c2)NC(C)=O)C(=O)N[C@H](Cc2ccc(NC(C)=O)cc2)C(=O)N[C@@H](CC(C)C)C(=O)N[C@@H](CCCCNC(C)C)C(=O)N2CCC[C@H]2C(=O)N[C@@H](C)N)cc1`, for which the figures for the No. of rats ovulated (in [1]; in the test listed under Rattus norvegicus [2]) were 0 and 8, respectively. In the test filed under Rattus norvegicus [3], the Duration of action was found to be 48 h.
For `CCC(=O)Nc1ccc(C[C@H](NC(=O)[C@H](CO)NC(=O)[C@@H](Cc2cccnc2)NC(=O)[C@@H](Cc2ccc(Cl)cc2)NC(=O)[C@@H](Cc2ccc3ccccc3c2)NC(C)=O)C(=O)N[C@H](Cc2ccc(NC(=O)CC)cc2)C(=O)N[C@@H](CC(C)C)C(=O)N[C@@H](CCCCNC(C)C)C(=O)N2CCC[C@H]2C(=O)N[C@H](C)N)cc1`, in [4], the Duration of action came out at 72 h. Also, the No. of rats ovulated in test [1] is 0; in the test filed under Rattus norvegicus [5], 4.
On to `CC(=O)N[C@H](Cc1ccc2ccccc2c1)C(=O)N[C@H](Cc1ccc(Cl)cc1)C(=O)N[C@H](Cc1cccnc1)C(=O)N[C@@H](CO)C(=O)N[C@@H](Cc1ccc(Nc2n[nH]c(N)n2)cc1)C(=O)N[C@H](Cc1ccc(Nc2n[nH]c(N)n2)cc1)C(=O)N[C@@H](CC(C)C)C(=O)N[C@@H](Cc1ccc(NC(C)C)cc1)C(=O)N1CCC[C@H]1C(=O)N[C@H](C)N`, for which the “No. of rats ovulated” value in the test listed under Rattus norvegicus [6] came out at 4.
In the case of `CC(=O)Nc1ccc(C[C@H](NC(=O)[C@H](CO)NC(=O)[C@@H](Cc2cccnc2)NC(=O)[C@@H](Cc2ccc(Cl)cc2)NC(=O)[C@H](Cc2ccc3ccccc3c2)NC(C)=O)C(=O)N[C@H](Cc2ccc(NC(C)=O)cc2)C(=O)N[C@@H](CC(C)C)C(=O)N[C@@H](CCCCNC(C)C)C(=O)N2CCC[C@H]2C(=O)N[C@H](C)N)cc1`, the “No. of rats ovulated” value in the test listed under Rattus norvegicus [7] is 0; in the test filed under Rattus norvegicus [8] it was 2.
As to `CC(=O)Nc1ccc(C[C@@H](NC(=O)[C@H](Cc2ccc(Nc3n[nH]c(N)n3)cc2)NC(=O)[C@H](CO)NC(=O)[C@@H](Cc2cccnc2)NC(=O)[C@@H](Cc2ccc(Cl)cc2)NC(=O)[C@@H](Cc2ccc3ccccc3c2)NC(C)=O)C(=O)N[C@@H](CC(C)C)C(=O)N[C@@H](CCCCNC(C)C)C(=O)N2CCC[C@H]2C(=O)N[C@H](C)N)cc1`, the results for the “No. of rats ovulated” value (in the test filed under Rattus norvegicus [9]; in test [1]) were 7 and 0, respectively. In test [4], this molecule registered a Duration of action of 72 h. Besides, in test [10], the Relative potency was found to be 0.82.
The molecule `CC(=O)N[C@H](Cc1ccc2ccccc2c1)C(=O)N[C@H](Cc1ccc(Cl)cc1)C(=O)N[C@H](Cc1cccnc1)C(=O)N[C@@H](CO)C(=O)N[C@@H](Cc1ccc(NC(=O)CCNc2n[nH]c(N)n2)cc1)C(=O)N[C@H](Cc1ccc(NC(=O)CCNc2n[nH]c(N)n2)cc1)C(=O)N[C@@H](CC(C)C)C(=O)N[C@@H](CCCCNC(C)C)C(=O)N1CCC[C@H]1C(=O)N[C@H](C)N` returned a Duration of action in test [4] of 72 h. The same molecule showed a Relative potency in test [10] of 0.52. Moreover, the “No. of rats ovulated” value amounted to 9 in the test filed under Rattus norvegicus [11] and 0 in the test listed under Rattus norvegicus [12].
On to `CC(=O)N[C@H](Cc1ccc2ccccc2c1)C(=O)N[C@H](Cc1ccc(Cl)cc1)C(=O)N[C@H](Cc1cccnc1)C(=O)N[C@@H](CO)C(=O)N[C@@H](CCCCNc1n[nH]c(N)n1)C(=O)N[C@H](CCCCNc1n[nH]c(N)n1)C(=O)N[C@@H](CC(C)C)C(=O)N[C@@H](CCCCNC(C)C)C(=O)N1CCC[C@H]1C(=O)N[C@H](C)N`, for which the Duration of action in test [13] was found to be 24 h. Also, in the test filed under Rattus norvegicus [14], the “No. of rats ovulated” value is given as 1. In [10], this molecule came in with a Relative potency of 0.23.
Regarding `CC(=O)N[C@H](Cc1ccc2ccccc2c1)C(=O)N[C@H](Cc1ccc(Cl)cc1)C(=O)N[C@H](Cc1cccnc1)C(=O)N[C@@H](CO)C(=O)N[C@@H](Cc1ccc(Nc2n[nH]c(N)n2)cc1)C(=O)N[C@H](Cc1ccc(Nc2n[nH]c(N)n2)cc1)C(=O)N[C@@H](CC(C)C)C(=O)N[C@@H](Cc1ccc(CNC(C)C)cc1)C(=O)N1CCC[C@H]1C(=O)N[C@H](C)N`, the Relative potency in [10] came to 1.1. For the same molecule, in the test listed under Rattus norvegicus [15], the “No. of rats ovulated” value is 3.
In the case of `CC(=O)N[C@H](Cc1ccc2ccccc2c1)C(=O)N[C@H](Cc1ccc(Cl)cc1)C(=O)N[C@H](Cc1cccnc1)C(=O)N[C@@H](CO)C(=O)N[C@@H](Cc1ccc(NC(=O)C2CCC(=O)N2)cc1)C(=O)N[C@H](Cc1ccc(NC(=O)C2CCC(=O)N2)cc1)C(=O)N[C@@H](CC(C)C)C(=O)N[C@@H](CCCCNC(C)C)C(=O)N1CCC[C@H]1C(=O)N[C@H](C)N` (some centres not stated), the “No. of rats ovulated” value was found to be 2 in the test filed under Rattus norvegicus [16] and 4 in the test filed under Rattus norvegicus [17].
Regarding `CC(=O)N[C@H](Cc1ccc2ccccc2c1)C(=O)N[C@H](Cc1ccc(Cl)cc1)C(=O)N[C@H](Cc1cccnc1)C(=O)N[C@@H](CO)C(=O)N[C@@H](Cc1ccc(Nc2n[nH]c(N)n2)cc1)C(=O)N[C@H](Cc1ccc(Nc2n[nH]c(N)n2)cc1)C(=O)N[C@@H](CC(C)C)C(=O)N[C@@H](CCCCNC(C)C)C(=O)N1CCC[C@H]1C(=O)N[C@H](C)N`, in test [4], the Duration of action was found to be 72 h. Also, the Relative potency in test [10] was determined as 1.3. Also, the “No. of rats ovulated” value in the test filed under Rattus norvegicus [18] worked out at 0.
